The results in this text go back to ChEMBL document CHEMBL5653631, “A Potent and Selective ULK1 Inhibitor Suppresses Autophagy and Sensitizes Cancer Cells to Nutrient Stress” (iScience, 2018).

Assay [1] deals with Vascular endothelial growth factor receptor 3 (Homo sapiens) (UniProt P35916). The experiment in a line: Inhibition of human recombinant FLT4 at 40 nM related to control ULK1.
The target in assay [2] is T1, Interleukin-1 receptor-associated kinase 4 (Homo sapiens) (UniProt Q9NWZ3).
T1 sequence (whole entry): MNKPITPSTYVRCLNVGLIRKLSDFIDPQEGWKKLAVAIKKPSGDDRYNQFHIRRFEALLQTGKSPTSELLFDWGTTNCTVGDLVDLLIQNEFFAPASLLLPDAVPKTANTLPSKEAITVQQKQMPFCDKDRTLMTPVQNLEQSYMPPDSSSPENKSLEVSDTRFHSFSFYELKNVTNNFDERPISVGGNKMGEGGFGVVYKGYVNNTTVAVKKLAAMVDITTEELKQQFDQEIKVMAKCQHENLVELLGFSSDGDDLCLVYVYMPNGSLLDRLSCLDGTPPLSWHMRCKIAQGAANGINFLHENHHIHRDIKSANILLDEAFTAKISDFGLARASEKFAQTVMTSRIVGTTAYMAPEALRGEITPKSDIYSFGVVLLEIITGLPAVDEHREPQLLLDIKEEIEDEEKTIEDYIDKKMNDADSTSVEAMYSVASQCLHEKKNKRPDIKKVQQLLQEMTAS
Nature of the assay: Inhibition of human recombinant IRAK4 at 40 nM related to control ULK1.

Assay [3] has as its target Tyrosine-protein kinase JAK1 (Homo sapiens) (UniProt P23458). Nature of the assay: Inhibition of human recombinant JAK1 at 40 nM related to control ULK1.
The target of assay [4] is T2, Serine/threonine-protein kinase BRSK1 (Homo sapiens) (UniProt Q8TDC3).
T2 sequence (whole entry): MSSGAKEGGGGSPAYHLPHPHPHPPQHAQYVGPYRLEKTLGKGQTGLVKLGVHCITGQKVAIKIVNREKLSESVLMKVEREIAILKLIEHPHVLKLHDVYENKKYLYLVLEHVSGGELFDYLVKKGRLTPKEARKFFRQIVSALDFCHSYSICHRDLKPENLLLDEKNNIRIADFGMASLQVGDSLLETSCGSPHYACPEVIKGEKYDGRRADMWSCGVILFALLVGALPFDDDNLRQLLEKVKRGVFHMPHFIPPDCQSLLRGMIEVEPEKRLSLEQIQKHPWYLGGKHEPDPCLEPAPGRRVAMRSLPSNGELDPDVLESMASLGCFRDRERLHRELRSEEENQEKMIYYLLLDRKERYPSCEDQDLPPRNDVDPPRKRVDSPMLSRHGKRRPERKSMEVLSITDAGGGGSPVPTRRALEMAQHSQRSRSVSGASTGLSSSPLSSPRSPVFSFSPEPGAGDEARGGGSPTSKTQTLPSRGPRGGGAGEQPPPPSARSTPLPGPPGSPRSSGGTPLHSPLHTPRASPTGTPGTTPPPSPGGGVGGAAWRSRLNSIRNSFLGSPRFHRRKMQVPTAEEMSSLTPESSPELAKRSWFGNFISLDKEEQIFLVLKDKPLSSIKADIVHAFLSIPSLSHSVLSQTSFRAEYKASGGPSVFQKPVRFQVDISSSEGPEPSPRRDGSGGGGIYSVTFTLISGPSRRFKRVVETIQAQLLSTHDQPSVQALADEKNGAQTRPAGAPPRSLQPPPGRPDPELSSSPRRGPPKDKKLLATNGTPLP
The experiment in a line: Inhibition of human recombinant BRSK1 at 500 nM in presence of ATP by radiometric assay relative to control. A digest of the protocol: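 Recombinant human kinase panel (327 kinases) run as radiometric activity assays, each kinase in duplicate at one compound concentration. Activity remaining expressed relative to vehicle control; percent inhibition taken as 100% minus % activity remaining.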

Assay [5] concerns the target Non-receptor tyrosine-protein kinase TYK2 (Homo sapiens) (UniProt P29597). The experiment in a line: Inhibition of human recombinant TYK2 at 500 nM in presence of ATP by radiometric assay relative to control.
The target in assay [6] is T3, Mitogen-activated protein kinase kinase kinase 2 (Homo sapiens) (UniProt Q9Y2U5).
T3 sequence (whole entry): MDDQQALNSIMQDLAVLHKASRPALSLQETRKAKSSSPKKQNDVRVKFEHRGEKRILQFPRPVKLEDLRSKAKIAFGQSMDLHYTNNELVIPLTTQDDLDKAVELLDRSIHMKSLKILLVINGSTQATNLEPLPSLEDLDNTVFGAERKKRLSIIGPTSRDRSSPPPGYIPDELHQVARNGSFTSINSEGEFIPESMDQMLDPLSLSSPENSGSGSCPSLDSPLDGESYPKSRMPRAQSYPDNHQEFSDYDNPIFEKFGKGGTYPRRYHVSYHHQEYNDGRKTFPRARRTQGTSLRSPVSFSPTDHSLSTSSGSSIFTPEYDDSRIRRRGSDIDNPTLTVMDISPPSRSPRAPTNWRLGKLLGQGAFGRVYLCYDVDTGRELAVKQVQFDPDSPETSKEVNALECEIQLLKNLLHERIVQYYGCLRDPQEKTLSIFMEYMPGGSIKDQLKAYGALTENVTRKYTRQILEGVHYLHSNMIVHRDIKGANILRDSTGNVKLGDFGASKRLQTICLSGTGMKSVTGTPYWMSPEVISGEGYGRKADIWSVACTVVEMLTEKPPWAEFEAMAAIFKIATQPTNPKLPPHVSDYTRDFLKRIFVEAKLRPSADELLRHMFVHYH
The experiment in a line: Inhibition of human recombinant MAP3K2 at 15 nM related to control ULK1.

Assay [7] concerns the target Myosin light chain kinase 2, skeletal/cardiac muscle (Homo sapiens) (UniProt Q9H1R3). The experiment in a line: Inhibition of human recombinant skMLCK at 15 nM related to control ULK1.

Molecules are shown by their SMILES.

Sequence of Non-receptor tyrosine-protein kinase TYK2 (Homo sapiens) (P29597 whole entry): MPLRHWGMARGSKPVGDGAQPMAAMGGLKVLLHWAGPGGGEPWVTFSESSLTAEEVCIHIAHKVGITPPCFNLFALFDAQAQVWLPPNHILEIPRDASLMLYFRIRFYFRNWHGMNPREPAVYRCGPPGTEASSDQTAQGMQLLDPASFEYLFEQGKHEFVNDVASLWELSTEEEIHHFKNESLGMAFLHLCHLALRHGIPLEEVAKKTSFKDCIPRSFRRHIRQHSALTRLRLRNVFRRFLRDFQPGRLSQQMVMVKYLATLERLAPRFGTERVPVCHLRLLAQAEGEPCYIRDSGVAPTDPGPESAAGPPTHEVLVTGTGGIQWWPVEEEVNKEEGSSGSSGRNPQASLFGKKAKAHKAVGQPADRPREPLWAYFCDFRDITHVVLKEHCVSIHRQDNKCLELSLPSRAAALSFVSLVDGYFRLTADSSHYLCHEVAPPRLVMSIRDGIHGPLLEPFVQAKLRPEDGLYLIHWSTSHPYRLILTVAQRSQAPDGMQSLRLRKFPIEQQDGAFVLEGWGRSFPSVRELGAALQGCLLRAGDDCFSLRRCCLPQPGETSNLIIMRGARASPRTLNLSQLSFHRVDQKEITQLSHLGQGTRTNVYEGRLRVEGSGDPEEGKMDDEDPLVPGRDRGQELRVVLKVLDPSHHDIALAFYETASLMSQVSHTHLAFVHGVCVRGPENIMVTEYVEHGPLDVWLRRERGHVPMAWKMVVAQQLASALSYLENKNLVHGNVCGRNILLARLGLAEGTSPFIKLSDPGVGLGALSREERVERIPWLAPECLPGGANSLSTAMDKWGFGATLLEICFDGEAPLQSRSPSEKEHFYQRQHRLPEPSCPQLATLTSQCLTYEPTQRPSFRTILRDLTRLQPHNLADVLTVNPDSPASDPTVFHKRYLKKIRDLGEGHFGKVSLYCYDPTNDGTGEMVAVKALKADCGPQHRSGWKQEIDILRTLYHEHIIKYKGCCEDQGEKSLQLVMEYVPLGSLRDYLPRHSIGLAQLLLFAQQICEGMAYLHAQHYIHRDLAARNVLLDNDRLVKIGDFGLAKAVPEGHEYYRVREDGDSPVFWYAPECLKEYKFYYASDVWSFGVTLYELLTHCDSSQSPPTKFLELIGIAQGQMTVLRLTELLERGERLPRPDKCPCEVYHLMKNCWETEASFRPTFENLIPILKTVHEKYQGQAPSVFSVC
Sequence of Myosin light chain kinase 2, skeletal/cardiac muscle (Homo sapiens) (Q9H1R3 whole entry): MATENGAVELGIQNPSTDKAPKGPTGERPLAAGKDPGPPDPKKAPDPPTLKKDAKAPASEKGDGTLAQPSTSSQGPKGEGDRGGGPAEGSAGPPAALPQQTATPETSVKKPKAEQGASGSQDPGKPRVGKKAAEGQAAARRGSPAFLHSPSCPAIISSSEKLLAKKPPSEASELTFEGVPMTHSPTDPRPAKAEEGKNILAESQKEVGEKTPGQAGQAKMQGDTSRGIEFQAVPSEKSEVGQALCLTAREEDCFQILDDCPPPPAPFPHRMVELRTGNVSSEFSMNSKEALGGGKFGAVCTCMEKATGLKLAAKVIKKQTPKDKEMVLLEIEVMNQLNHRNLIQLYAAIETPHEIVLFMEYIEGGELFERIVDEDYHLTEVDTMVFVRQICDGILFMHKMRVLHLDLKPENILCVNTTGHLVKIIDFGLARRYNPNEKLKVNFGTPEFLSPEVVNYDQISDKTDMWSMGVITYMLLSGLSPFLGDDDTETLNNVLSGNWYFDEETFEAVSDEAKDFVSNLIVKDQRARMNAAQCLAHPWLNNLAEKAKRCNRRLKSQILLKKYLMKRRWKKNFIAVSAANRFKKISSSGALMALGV
Sequence of Tyrosine-protein kinase JAK1 (Homo sapiens) (P23458 whole entry): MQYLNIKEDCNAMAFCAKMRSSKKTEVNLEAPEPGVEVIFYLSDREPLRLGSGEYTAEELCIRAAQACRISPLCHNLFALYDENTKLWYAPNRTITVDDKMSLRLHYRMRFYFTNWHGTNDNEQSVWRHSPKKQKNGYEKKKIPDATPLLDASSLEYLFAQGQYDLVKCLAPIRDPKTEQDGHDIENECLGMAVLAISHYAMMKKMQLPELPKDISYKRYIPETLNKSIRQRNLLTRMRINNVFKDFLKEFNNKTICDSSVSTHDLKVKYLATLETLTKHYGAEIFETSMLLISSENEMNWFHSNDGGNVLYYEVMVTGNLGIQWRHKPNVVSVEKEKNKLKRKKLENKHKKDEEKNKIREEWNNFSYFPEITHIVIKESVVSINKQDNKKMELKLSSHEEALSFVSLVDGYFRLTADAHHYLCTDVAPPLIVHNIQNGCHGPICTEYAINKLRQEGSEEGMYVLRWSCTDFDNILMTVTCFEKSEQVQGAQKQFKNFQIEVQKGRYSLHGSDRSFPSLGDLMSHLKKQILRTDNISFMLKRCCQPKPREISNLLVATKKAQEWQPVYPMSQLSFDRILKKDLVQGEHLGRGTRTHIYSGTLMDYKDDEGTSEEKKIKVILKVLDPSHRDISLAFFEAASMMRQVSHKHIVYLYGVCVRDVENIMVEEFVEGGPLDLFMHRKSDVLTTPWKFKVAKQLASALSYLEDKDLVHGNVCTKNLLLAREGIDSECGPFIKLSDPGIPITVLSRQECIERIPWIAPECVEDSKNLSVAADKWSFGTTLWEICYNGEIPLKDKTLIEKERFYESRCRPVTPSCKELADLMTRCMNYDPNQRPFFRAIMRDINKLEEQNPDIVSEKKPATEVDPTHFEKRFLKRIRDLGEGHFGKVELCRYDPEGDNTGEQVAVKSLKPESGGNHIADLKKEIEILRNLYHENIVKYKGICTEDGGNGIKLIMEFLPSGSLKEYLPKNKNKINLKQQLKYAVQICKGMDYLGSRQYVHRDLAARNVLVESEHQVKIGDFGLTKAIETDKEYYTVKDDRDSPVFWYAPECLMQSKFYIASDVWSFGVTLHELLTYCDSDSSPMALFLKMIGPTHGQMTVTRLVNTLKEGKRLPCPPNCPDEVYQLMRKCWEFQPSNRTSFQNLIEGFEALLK
Sequence of Vascular endothelial growth factor receptor 3 (Homo sapiens) (P35916 whole entry): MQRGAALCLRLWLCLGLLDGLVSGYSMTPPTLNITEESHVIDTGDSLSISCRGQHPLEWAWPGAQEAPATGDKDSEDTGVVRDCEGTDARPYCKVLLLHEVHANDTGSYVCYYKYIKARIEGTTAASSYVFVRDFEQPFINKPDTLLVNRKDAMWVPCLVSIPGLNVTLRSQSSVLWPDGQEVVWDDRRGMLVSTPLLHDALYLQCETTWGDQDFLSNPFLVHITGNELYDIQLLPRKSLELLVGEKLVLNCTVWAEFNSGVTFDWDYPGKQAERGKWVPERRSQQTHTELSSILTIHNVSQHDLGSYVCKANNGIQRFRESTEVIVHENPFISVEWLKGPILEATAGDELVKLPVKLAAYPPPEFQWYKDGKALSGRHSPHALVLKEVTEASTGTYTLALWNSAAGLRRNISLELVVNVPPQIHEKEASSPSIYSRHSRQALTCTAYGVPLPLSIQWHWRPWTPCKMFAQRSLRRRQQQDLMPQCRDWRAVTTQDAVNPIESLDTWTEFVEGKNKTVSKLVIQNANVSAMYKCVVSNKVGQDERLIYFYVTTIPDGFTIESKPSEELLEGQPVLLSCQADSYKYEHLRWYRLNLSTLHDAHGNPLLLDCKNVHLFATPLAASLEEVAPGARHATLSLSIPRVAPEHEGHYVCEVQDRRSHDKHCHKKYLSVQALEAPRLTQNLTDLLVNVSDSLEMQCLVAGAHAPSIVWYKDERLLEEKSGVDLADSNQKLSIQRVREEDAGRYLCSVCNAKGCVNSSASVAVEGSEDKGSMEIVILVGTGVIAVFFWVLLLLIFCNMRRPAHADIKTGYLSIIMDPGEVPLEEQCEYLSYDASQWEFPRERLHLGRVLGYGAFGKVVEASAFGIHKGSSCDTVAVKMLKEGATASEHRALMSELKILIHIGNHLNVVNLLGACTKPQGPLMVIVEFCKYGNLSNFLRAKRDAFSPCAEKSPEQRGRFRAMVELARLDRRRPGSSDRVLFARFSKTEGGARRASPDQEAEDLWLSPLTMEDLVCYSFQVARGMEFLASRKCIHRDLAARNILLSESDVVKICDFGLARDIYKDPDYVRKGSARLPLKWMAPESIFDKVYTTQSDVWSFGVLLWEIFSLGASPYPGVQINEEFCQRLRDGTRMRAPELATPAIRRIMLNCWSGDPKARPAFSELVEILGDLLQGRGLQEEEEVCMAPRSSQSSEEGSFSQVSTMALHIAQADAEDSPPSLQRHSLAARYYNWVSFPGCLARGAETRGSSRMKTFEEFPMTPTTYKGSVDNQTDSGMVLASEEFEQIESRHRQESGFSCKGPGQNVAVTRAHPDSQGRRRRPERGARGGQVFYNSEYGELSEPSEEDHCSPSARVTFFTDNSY

As for `O=C(N[C@@H](C1CC1)C(F)(F)F)c1cc(-c2cnn3cc(-c4ccc(F)cc4)cnc23)cs1`, the fold change (FC) in assay [1] is 0.26; in assay [2], 0; in assay [3], 0.

For the compound `CNC(=O)c1ccccc1Oc1nc(Nc2cc(OC)c(OC)c(OC)c2)ncc1Br`, the inhibition (as a rule, the percentage by which the read-out fell short of the control) in assay [4] stood at 2%; in assay [5] it was 78%.

Consider `CC(C)[C@H](NC(=O)c1cc(-c2cnn3cc(-c4ccc(OCCN5CCCCC5)cc4)cnc23)cs1)C(F)(F)F`, for which the fold change (FC) came out at 0.03 in assay [6] and 0.13 in assay [7].
